Assay results from ChEMBL document CHEMBL3046625, “Herbicidal and Fungicidal Activities of Lactones in Kava (Piper methysticum)” (2006).

Tests used:
Assay type in all cases: functional
[1] = tested on: Echinochloa crus-galli; assay: Herbicidal activity against Echinochloa crus-galli (barnyard grass) assessed as inhibition of germination at 1 ppm relative to untreated control
Procedure, shortened: (§1)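 Pure reference kava lactones diluted to 1 and 10 ppm. Seeds were sterilized in 1% sodium hypochlorite for 30 min and rinsed in distilled water; germination >80%. Five replicates were incubated at 25 °C, 4000 lx, 8/16 h day/night, 75% humidity. Distilled-water controls. After 7 days, germinated seeds were counted and shoot and root lengths measured.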

[2] = tested on: Colletotrichum gloeosporioides; assay: Antifungal activity against Colletotrichum gloeosporioides assessed as growth inhibition at 10 ppm after 4 days relative to untreated control; details: 96 h, read-out: GI
Procedure, shortened: (§2)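 Fungal cultures kept on potato dextrose agar (PDA) and subcultured on fresh medium for 3 days before testing. PDA plates held kava lactones dissolved in water at 10 or 50 ppm. Plates were inoculated with plugs from the actively growing fungal margin and incubated at 25 °C for 4 days. Distilled-water controls. Completely randomized design, at least three replicates, ANOVA.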

[3] = tested on: Trichoderma viride; assay: Antifungal activity against Hypocrea rufa assessed as growth inhibition at 50 ppm after 4 days relative to untreated control; details: 96 h, read-out: GI; procedure, shortened: as §2
[4] = tested on: Fusarium oxysporum; assay: Antifungal activity against Fusarium oxysporum assessed as growth inhibition at 50 ppm after 4 days relative to untreated control; details: 96 h, read-out: GI; procedure, shortened: as §2
[5] = tested on: Echinochloa crus-galli; assay: Herbicidal activity against Echinochloa crus-galli (barnyard grass) assessed as inhibition of shoot length at 10 ppm relative to untreated control; procedure, shortened: as §1
[6] = tested on: Echinochloa crus-galli; assay: Herbicidal activity against Echinochloa crus-galli (barnyard grass) assessed as inhibition of germination at 10 ppm relative to untreated control; procedure, shortened: as §1
[7] = tested on: Fusarium solani; assay: Antifungal activity against Fusarium solani assessed as growth inhibition at 50 ppm after 4 days relative to untreated control; details: 96 h, read-out: GI; procedure, shortened: as §2
[8] = tested on: Echinochloa crus-galli; assay: Herbicidal activity against Echinochloa crus-galli (barnyard grass) assessed as inhibition of root length at 1 ppm relative to untreated control; procedure, shortened: as §1
[9] = tested on: Trichoderma viride; assay: Antifungal activity against Hypocrea rufa assessed as growth inhibition at 10 ppm after 4 days relative to untreated control; details: 96 h, read-out: GI; procedure, shortened: as §2
[10] = tested on: Lactuca sativa; assay: Herbicidal activity against Lactuca sativa cv. Great Lakes 366 (lettuce) assessed as inhibition of root length at 10 ppm relative to untreated control; procedure, shortened: as §1
[11] = tested on: Lactuca sativa; assay: Herbicidal activity against Lactuca sativa cv. Great Lakes 366 (lettuce) assessed as inhibition of germination at 10 ppm relative to untreated control; procedure, shortened: as §1
[12] = tested on: Fusarium oxysporum; assay: Antifungal activity against Fusarium oxysporum assessed as growth inhibition at 10 ppm after 4 days relative to untreated control; details: 96 h, read-out: GI; procedure, shortened: as §2
[13] = tested on: Colletotrichum gloeosporioides; assay: Antifungal activity against Colletotrichum gloeosporioides assessed as growth inhibition at 50 ppm after 4 days relative to untreated control; details: 96 h, read-out: GI; procedure, shortened: as §2
[14] = tested on: Lactuca sativa; assay: Herbicidal activity against Lactuca sativa cv. Great Lakes 366 (lettuce) assessed as inhibition of shoot length at 10 ppm relative to untreated control; procedure, shortened: as §1
[15] = tested on: Echinochloa crus-galli; assay: Herbicidal activity against Echinochloa crus-galli (barnyard grass) assessed as inhibition of root length at 10 ppm relative to untreated control; procedure, shortened: as §1
[16] = tested on: Fusarium solani; assay: Antifungal activity against Fusarium solani assessed as growth inhibition at 10 ppm after 4 days relative to untreated control; details: 96 h, read-out: GI; procedure, shortened: as §2
[17] = tested on: Echinochloa crus-galli; assay: Herbicidal activity against Echinochloa crus-galli (barnyard grass) assessed as inhibition of shoot length at 1 ppm relative to untreated control; procedure, shortened: as §1
[18] = tested on: Lactuca sativa; assay: Herbicidal activity against Lactuca sativa cv. Great Lakes 366 (lettuce) assessed as inhibition of shoot length at 1 ppm relative to untreated control; procedure, shortened: as §1
[19] = tested on: Lactuca sativa; assay: Herbicidal activity against Lactuca sativa cv. Great Lakes 366 (lettuce) assessed as inhibition of germination at 1 ppm relative to untreated control; procedure, shortened: as §1
[20] = tested on: Lactuca sativa; assay: Herbicidal activity against Lactuca sativa cv. Great Lakes 366 (lettuce) assessed as inhibition of root length at 1 ppm relative to untreated control; procedure, shortened: as §1

For `COC1=CC(=O)O[C@@H](CCc2ccc3c(c2)OCO3)C1` [DIHYDROMETHYSTICIN], the inhibition at 1 ppm [1] was 50%, the inhibition of growth at 10 ppm [2] was 0% and the inhibition of growth at 50 ppm [3] was 0%. For the same compound, the inhibition of growth at 50 ppm [4] was 31.9%, the inhibition at 10 ppm [5] was 55.6% and the inhibition at 10 ppm [6] was 56.7%. It also gave an inhibition of growth at 50 ppm [7] of 48.4%, an inhibition at 1 ppm [8] of 32.1% and an inhibition of growth at 10 ppm [9] of 0%. For the same compound, the inhibition at 10 ppm [10] was 74.8%, the inhibition at 10 ppm [11] was 89.9% and the inhibition of growth at 10 ppm [12] was 18.8%. For the same compound, the inhibition of growth at 50 ppm [13] was 27.8%, the inhibition at 10 ppm [14] was 76.5% and the inhibition at 10 ppm [15] was 48.2%. It also gave an inhibition of growth at 10 ppm [16] of 40.3% and an inhibition at 1 ppm [17] of 48.6%.

In the case of `COC1=CC(=O)O[C@@H](CCc2ccccc2)C1` [DIHYDROKAWAIN], the inhibition at 1 ppm [1] is reported as 46.7%, the inhibition of growth at 10 ppm [2] is reported as 0% and the inhibition of growth at 50 ppm [3] is reported as 16.2%. The inhibition of growth at 50 ppm [4] was 21.7%, the inhibition at 10 ppm [5] was 61.2% and the inhibition at 10 ppm [6] was 50%. For the same compound, the inhibition of growth at 50 ppm [7] was 38.7%, the inhibition at 1 ppm [8] was 53.1% and the inhibition of growth at 10 ppm [9] was 0%. For the same compound, the inhibition at 10 ppm [10] was 15.6%, the inhibition at 10 ppm [11] was 25.9% and the inhibition of growth at 10 ppm [12] was 10.1%. It also gave an inhibition of growth at 50 ppm [13] of 33.3%, an inhibition at 10 ppm [14] of 74.3% and an inhibition at 10 ppm [15] of 58.9%. It also gave an inhibition of growth at 10 ppm [16] of 0% and an inhibition at 1 ppm [17] of 56.6%.

`COc1ccc(/C=C/c2cc(OC)cc(=O)o2)cc1` [YANGONIN] showed an inhibition at 1 ppm [18] of 63.1%, an inhibition at 1 ppm [1] of 56.7% and an inhibition of growth at 50 ppm [3] of 0%. The inhibition of growth at 50 ppm [4] was 39.1%, the inhibition at 10 ppm [5] was 58.2% and the inhibition at 10 ppm [6] was 56.7%. For the same compound, the inhibition of growth at 50 ppm [7] was 41.9%, the inhibition at 1 ppm [8] was 42.9% and the inhibition at 10 ppm [10] was 68%. The inhibition at 1 ppm [19] was 44.4%, the inhibition at 10 ppm [11] was 59.2% and the inhibition of growth at 50 ppm [13] was 0%. It also gave an inhibition at 1 ppm [20] of 36.1%, an inhibition at 10 ppm [14] of 78.6% and an inhibition at 10 ppm [15] of 43.8%. The inhibition at 1 ppm [17] was 53.1%.

`COc1cc(/C=C/c2ccccc2)oc(=O)c1` [DESMETHOXYYANGONIN] was tested, and the inhibition at 1 ppm [18] was 74.9%, the inhibition at 1 ppm [1] was 43.3% and the inhibition of growth at 10 ppm [2] was 0%. The inhibition of growth at 50 ppm [3] was 0%, the inhibition of growth at 50 ppm [4] was 24.6% and the inhibition at 10 ppm [5] was 59.9%. It also gave an inhibition at 10 ppm [6] of 60%, an inhibition of growth at 50 ppm [7] of 33.9% and an inhibition at 1 ppm [8] of 46.4%. For the same compound, the inhibition of growth at 10 ppm [9] was 0%, the inhibition at 10 ppm [10] was 63.3% and the inhibition at 1 ppm [19] was 48.1%. The inhibition at 10 ppm [11] was 59.2%, the inhibition of growth at 10 ppm [12] was 11.6% and the inhibition of growth at 50 ppm [13] was 22.2%. It also gave an inhibition at 1 ppm [20] of 50.3%, an inhibition at 10 ppm [14] of 82.4% and an inhibition at 10 ppm [15] of 51.3%. The inhibition of growth at 10 ppm [16] was 27.4% and the inhibition at 1 ppm [17] was 31.7%.

`COC1=CC(=O)O[C@@H](/C=C/c2ccccc2)C1` [KAVAIN] gave an inhibition at 1 ppm [18] of 75.9%, an inhibition at 1 ppm [1] of 46.7% and an inhibition of growth at 10 ppm [2] of 0%. For the same compound, the inhibition of growth at 50 ppm [3] was 0%, the inhibition of growth at 50 ppm [4] was 17.4% and the inhibition at 10 ppm [5] was 47.6%. The inhibition at 10 ppm [6] was 46.7%, the inhibition of growth at 50 ppm [7] was 29% and the inhibition at 1 ppm [8] was 39.7%. For the same compound, the inhibition of growth at 10 ppm [9] was 0%, the inhibition at 10 ppm [10] was 62.6% and the inhibition at 1 ppm [19] was 51.9%. It also gave an inhibition at 10 ppm [11] of 59.2%, an inhibition of growth at 10 ppm [12] of 0% and an inhibition of growth at 50 ppm [13] of 0%. It also gave an inhibition at 1 ppm [20] of 59.9%, an inhibition at 10 ppm [14] of 86.1% and an inhibition at 10 ppm [15] of 46.9%. For the same compound, the inhibition of growth at 10 ppm [16] was 29%.

With `COC1=CC(=O)O[C@@H](/C=C/c2ccc3c(c2)OCO3)C1` [METHYSTICIN] the inhibition at 1 ppm [18] was 71.1%, the inhibition at 1 ppm [1] was 50% and the inhibition of growth at 10 ppm [2] was 0%. For the same compound, the inhibition of growth at 50 ppm [3] was 0%, the inhibition of growth at 50 ppm [4] was 36.2% and the inhibition at 10 ppm [5] was 56%. For the same compound, the inhibition at 10 ppm [6] was 60%, the inhibition of growth at 50 ppm [7] was 33.9% and the inhibition at 1 ppm [8] was 75.4%. For the same compound, the inhibition of growth at 10 ppm [9] was 0%, the inhibition at 10 ppm [10] was 53.1% and the inhibition at 1 ppm [19] was 48.1%. It also gave an inhibition at 10 ppm [11] of 55.6%, an inhibition of growth at 10 ppm [12] of 11.6% and an inhibition of growth at 50 ppm [13] of 0%. It also gave an inhibition at 1 ppm [20] of 61.2%, an inhibition at 10 ppm [14] of 73.3% and an inhibition at 10 ppm [15] of 83.9%. For the same compound, the inhibition of growth at 10 ppm [16] was 37.1% and the inhibition at 1 ppm [17] was 55%.
